A selection: hits, their analogues and other compounds. The true share with any hit is near 4.5%.
OX1R antag-1: OX1R (human) antagonism; inhibition, % at 6.6 µM; 330,000 tested, 1.8% active; O43613; AID 485270; OX1R-expressing cells, FRET antagonist read-out; in the data active means inhibition mostly above about 38%, no sharp cut-off; inactive means mostly below about 40%;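 further: 0% = agonist challenge alone and 100% = reference antagonist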
OX1R antag-2: human HCRTR1 antagonism | CHO/OX1R cells, Fluo-8 calcium fluorescence, orexin A | inhibition, % at 5 µM | 330,000 tested, 0.43% active | AID 434989;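 active means inhibition above its plate's threshold, mean inhibition of all tested compounds on the plate plus 3 SD, cut at about 37% in these data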;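 further: 0% = orexin A challenge wells and 100% = SB-334867-A antagonist wells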
TAAR1 agonist: agonists of human TAAR1; CHO RD-HGA16 TAAR1, Fluo-8 calcium fluorescence; vehicle wells 0%, saturating PEA agonist 100%; 360,000 tested, 0.99% active; Q96RJ0; activation, % at 3 µM; AID 624467;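 active means activation above the mean activation of all test compounds in the run plus 3 SD, cut at about 38% in these data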
Target sequence (Q96RJ0 whole entry, looked up): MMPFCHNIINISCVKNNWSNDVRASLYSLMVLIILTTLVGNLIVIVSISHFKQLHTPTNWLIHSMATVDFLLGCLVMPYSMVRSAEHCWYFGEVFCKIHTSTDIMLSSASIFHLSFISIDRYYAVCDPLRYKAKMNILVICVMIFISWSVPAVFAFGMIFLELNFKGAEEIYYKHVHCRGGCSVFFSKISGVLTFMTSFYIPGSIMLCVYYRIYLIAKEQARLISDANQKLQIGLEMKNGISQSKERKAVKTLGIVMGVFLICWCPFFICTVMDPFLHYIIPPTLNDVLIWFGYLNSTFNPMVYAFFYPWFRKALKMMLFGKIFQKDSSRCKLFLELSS
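Assay system: CHO-derived RD-HGA16 cells with stable Gα16 and human TAAR1; timing: 17-24 h seeding, 75 min 37 °C dye, 30 min RT; read-out: % activation from peak over basal fluorescence ratio, DMSO-to-PEA scaled; measured by: kinetic Fluo-8 calcium fluorescence; benchmarks: low control DMSO, high control PEA (EC100); doses: 3 µM single concentration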
CHO parental Ca: signal in parental CHO cells, OX1R antagonist counter-screen | parental CHO-K1, ATP-induced calcium, Fluo-8 fluorescence | inhibition, % at 5.6 µM | 330,000 tested, 0.63% active | AID 463079;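 active means inhibition above that plate's mean sample inhibition plus 3 SD, cut at about 26% in these data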;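 further: 0% = ATP-challenged DMSO wells and 100% = DMSO wells without ATP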
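Test system: parental CHO cells; detection: calcium-sensitive Fluo-8 fluorescence; evaluation: percent inhibition of calcium signal; also added: ATP as calcium-mobilizing challenge; repeats: one well per compound; control set: ATP-challenged DMSO wells low, unchallenged DMSO wells high; compound: single nominal dose of 5.6 µM per compound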
TAAR1 antagonist: antagonists of human TAAR1; Q96RJ0; CHO RD-HGA16 TAAR1, Fluo-8 calcium fluorescence, antagonist; inhibition, % at 3 µM; 360,000 tested, 1.5% active; AID 624466;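 active means inhibition above a per-plate cutoff, the mean inhibition of test compounds on that plate plus 3 SD, cut at about 49% in these data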;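 further: 0% = DMSO plus EC80 beta-PEA response and 100% = DMSO alone without agonist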
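System: CHO RD-HGA16 cells bearing hTAAR1. Reagent: EC80 β-phenethylamine stimulus. Schedule: seeding 17-24 h prior, 75-min 37 °C, 30-min RT dye loading. Signal: Fluo-8 intracellular calcium dye fluorescence, real-time kinetic reads. Read-out: % inhibition from peak post-agonist over basal fluorescence ratio. Benchmarks: vehicle wells and EC80 agonist wells. Replicates: n of 1.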
GPR7 antagonist: blocks human GPR7 receptor signaling. 290,000 tested, 1.1% active. GPR7-expressing cells, fluorescence antagonist assay. P48145. inhibition, % at 4.4 µM; in the data active means inhibition above about 16%, passing the limit was not always enough;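 further: cells stimulated with the agonist NPW; 0% = agonist with vehicle and 100% = vehicle without agonist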
Target sequence (P48145 whole entry, looked up): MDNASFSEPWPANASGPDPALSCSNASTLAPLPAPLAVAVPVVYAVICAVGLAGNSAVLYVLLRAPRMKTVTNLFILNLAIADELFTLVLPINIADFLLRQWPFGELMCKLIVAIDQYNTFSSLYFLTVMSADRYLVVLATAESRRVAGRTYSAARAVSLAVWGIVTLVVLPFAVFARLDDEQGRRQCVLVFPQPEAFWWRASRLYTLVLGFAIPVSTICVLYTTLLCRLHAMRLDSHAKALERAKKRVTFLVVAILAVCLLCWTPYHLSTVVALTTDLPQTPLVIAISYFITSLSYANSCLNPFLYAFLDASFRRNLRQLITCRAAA
GPR7 antag cf: confirmation of human GPR7 antagonists | shares compounds with GPR7 antagonist | GPR7-expressing cells, calcium fluorescence antagonist mode | inhibition, % at 4.4 µM | 2,400 tested, 52% active | AID 1952; in the data active means inhibition above about 24%;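 further: stimulated with the GPR7 agonist NPW; 0% = agonist plus vehicle and 100% = vehicle alone without agonist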
MCHR1 antag: counter-screen for GPR7 antagonists: antagonists of human MCHR1. inhibition, % at 4.4 µM. shares compounds with GPR7 antagonist. AID 2148. MCHR1-expressing cells, fluorescence antagonist assay. 2,400 tested, 62% active; in the data active means inhibition above about 22%;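 further: 0% = vehicle with agonist and 100% = vehicle without agonist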
The depositor's hits bear a star.

How did COc1cccc(CNC(=O)CN(c2ccc(C(C)C)cc2)S(=O)(=O)c2c(C)noc2C)c1 do in these assays?
OX1R antag-1: 8; OX1R antag-2: -16; TAAR1 agonist: -1; CHO parental Ca: -29; TAAR1 antagonist: 18; GPR7 antagonist: 5

How did CC(C)n1cc(CN2CCCC(C(=O)Nc3cccc(-c4cc5ccccc5[nH]4)c3)C2)cn1 (stereo unspecified) do in these assays?
OX1R antag-1: -3; OX1R antag-2: -11; TAAR1 agonist: 40*; CHO parental Ca: 1; TAAR1 antagonist: 35; GPR7 antagonist: 27*; GPR7 antag cf: 42*; MCHR1 antag: 56*

What do the screens show for `Clc1ccccc1Nc1ncnc2c1nnn2Cc1ccccc1`?
OX1R antag-1: 16; OX1R antag-2: -29; TAAR1 agonist: 6; CHO parental Ca: -22; TAAR1 antagonist: -8; GPR7 antagonist: 34*; GPR7 antag cf: 24; MCHR1 antag: 4

Results for COc1ccccc1NC(=O)c1ccc(NC(=O)COC(=O)C(C)C)cc1 ?
OX1R antag-1: -10; OX1R antag-2: -9; TAAR1 agonist: 2; CHO parental Ca: -6; TAAR1 antagonist: 0; GPR7 antagonist: -2

How did Cc1cc2cc(CNC(=S)Nc3ccc(OC(F)F)cc3)ccc2n1C do in these assays?
OX1R antag-1: 16; OX1R antag-2: -2; TAAR1 agonist: 9; CHO parental Ca: 4; TAAR1 antagonist: -36; GPR7 antagonist: 50*; GPR7 antag cf: -12; MCHR1 antag: 51*

How did CN(Cc1ccccc1)S(=O)(=O)c1ccc(NS(C)(=O)=O)cc1 do in these assays?
OX1R antag-1: 8; OX1R antag-2: 9; TAAR1 agonist: 2; CHO parental Ca: 9; TAAR1 antagonist: 3; GPR7 antagonist: 4

Results for C[C@@H]1CN([C@@H](C)CO)C(=O)c2cc(NS(C)(=O)=O)ccc2O[C@@H](C)CCCCO[C@H]1CN(C)Cc1ccc2c(c1)OCO2 ?
TAAR1 agonist: 1; TAAR1 antagonist: -3

Results for CCOC(=O)C1=C(C(=O)OCC)C2N(Cc3ccc(C#N)cc3)c3ccccc3[C@@]23C[C@@H](C(=O)OC)N(S(=O)(=O)c2cccs2)C3=N1 (stereo partly specified) ?
TAAR1 agonist: 1; TAAR1 antagonist: -13

What do the screens show for `Cn1nnnc1SCCNCC#Cc1ccccc1`?
OX1R antag-1: 18; OX1R antag-2: -14; TAAR1 agonist: 8; CHO parental Ca: -8; TAAR1 antagonist: 2; GPR7 antagonist: 26*; GPR7 antag cf: 8; MCHR1 antag: 4

Results for O=C(O)c1ccc(NCc2cccc(Br)c2)cc1 ?
OX1R antag-1: 12; OX1R antag-2: 14; TAAR1 agonist: 10; CHO parental Ca: 3; TAAR1 antagonist: -6; GPR7 antagonist: 29*; GPR7 antag cf: 28*; MCHR1 antag: 18

How did Cn1c(=O)c2c(-c3ccccc3)n(-c3cc([N+](=O)[O-])ccc3O)cc2n(C)c1=O do in these assays?
TAAR1 agonist: 9; TAAR1 antagonist: 1

How did Cc1cc(/C=C2\C(=N)N3C(SCc4ccccc4)=NSC3=NC2=O)c(C)n1Cc1ccccc1 do in these assays?
OX1R antag-1: 6; OX1R antag-2: -5; TAAR1 agonist: 6; CHO parental Ca: -2; TAAR1 antagonist: 6; GPR7 antagonist: -6

What do the screens show for `COC(=O)[C@]12C[C@H](CC(=O)NCCCN3CCCC3=O)C(=O)N(Cc3ccc4c(c3)OCO4)C1=C[C@H](COCc1ccccc1)O[C@@H]2C`?
TAAR1 agonist: 6; TAAR1 antagonist: -31

What do the screens show for `Cc1nc(C(=O)Nc2ccc(Cl)cc2)nn1-c1ccc([N+](=O)[O-])cc1`?
OX1R antag-1: 5; OX1R antag-2: -5; TAAR1 agonist: 2; CHO parental Ca: -5; TAAR1 antagonist: 0; GPR7 antagonist: 31*; GPR7 antag cf: 4; MCHR1 antag: 7

Results for Cc1c(C(=O)N2CCN(Cc3ccc4c(c3)OCO4)CC2)sc2ncnc(N3CCN(c4ccccc4)CC3)c12 ?
OX1R antag-1: 17; OX1R antag-2: -4; TAAR1 agonist: 1; CHO parental Ca: 2; TAAR1 antagonist: 19; GPR7 antagonist: 44*; GPR7 antag cf: 44*; MCHR1 antag: 81*

Results for Cc1cccc(N2CCN(C(=O)C3CCN(c4ncnc5c4nc4n5CCCCC4)CC3)CC2)c1C ?
OX1R antag-1: 17; OX1R antag-2: 21; TAAR1 agonist: 11; CHO parental Ca: -11; TAAR1 antagonist: -5; GPR7 antagonist: 27*; GPR7 antag cf: 25*; MCHR1 antag: 61*

How did Cc1ccccc1S(=O)(=O)N1[C@@H](c2ccc(Cl)cc2)C(C(=O)O)=CC[C@H]1c1ccc(Cl)cc1 do in these assays?
OX1R antag-1: 35; OX1R antag-2: 29; TAAR1 agonist: -1; CHO parental Ca: -5; TAAR1 antagonist: 43

What do the screens show for `CC(C)N(C(C)C)S(=O)(=O)c1ccc(N2CCc3ccccc3C2)nc1`?
OX1R antag-1: 22; OX1R antag-2: -8; TAAR1 agonist: 5; CHO parental Ca: -25; TAAR1 antagonist: 1; GPR7 antagonist: 21*; GPR7 antag cf: 16; MCHR1 antag: 63*

How did CCOC(=O)c1ccc(NC(=O)OC[C@@H]2CSCCS(=O)(=O)N2)cc1 do in these assays?
TAAR1 agonist: 17; TAAR1 antagonist: 7

What do the screens show for `CCOC(=O)c1ccc(-n2nc(C)cc2C)cc1`?
OX1R antag-1: 0; OX1R antag-2: -17; TAAR1 agonist: -2; CHO parental Ca: -3; TAAR1 antagonist: -11; GPR7 antagonist: -7

What do the screens show for `COc1ccccc1CNCC(O)(c1ccc(Cl)cc1)c1ccc(Cl)cc1`?
OX1R antag-1: 9; OX1R antag-2: -29; TAAR1 agonist: 14; CHO parental Ca: -30; TAAR1 antagonist: -4; GPR7 antagonist: 28*; GPR7 antag cf: 47*; MCHR1 antag: 33*

Results for CC1Sc2ccc(S(=O)(=O)N3CCN(c4ccccc4)CC3)cc2NC1=O (stereo unspecified) ?
OX1R antag-1: 7; OX1R antag-2: -28; TAAR1 agonist: 6; CHO parental Ca: 10; TAAR1 antagonist: 5; GPR7 antagonist: 39*; GPR7 antag cf: 18; MCHR1 antag: 26*

How did CCc1ccc(NC(=O)C2(c3ccccc3)CC2(Cl)Cl)cc1 (stereo unspecified) do in these assays?
OX1R antag-1: 13; OX1R antag-2: 52*; TAAR1 agonist: 55*; CHO parental Ca: 14; TAAR1 antagonist: 47; GPR7 antagonist: 29*; GPR7 antag cf: 65*; MCHR1 antag: 76*

Screening results: PubChem BioAssay, The Scripps Research Institute Molecular Screening Center
